Experimental data as given in PMC6531791 (Molecular Metabolism, 2019).

Assays:
Assay type in all cases: in vivo, mouse
[1] = test system: SN DA neurons (TH+); experiment: In situ detection of ROS with dihydroethidium; conditions: following MPTP exposure, with or without Dln101 pre-treatment; n = 4–6 per group
Method in brief: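 Dihydroethidium, 200 μl of a 1 mg/ml stock in 1% DMSO, was injected into the tail vein. Mice were perfused 3 h later. Midbrain sections were co-immunostained for TH. DHE fluorescence intensity was quantified in TH+ cells, n = 4–6 per group.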

[2] = test system: SN DA neuron mitochondria; experiment: Electron microscopy analysis of mitochondrial morphology in SN DA neurons; conditions: for Mitochondrial average area in SN DA cells / Mitochondrial cytoplasmic coverage: WT mice; for Mitochondrial average area in SN DA cells: vehicle = 0.143 ± 0.004, n = 102–473 per group; for Mitochondrial cytoplasmic coverage: vehicle = 9.94% ± 1.1; for average mitochondrial area in SN DA cells / mitochondrial coverage of cytoplasmic area / mitochondrial units per cell: iCre-DAT MFN2KO animals; for average mitochondrial area in SN DA cells: untreated KO = 0.163 ± 0.005; for mitochondrial coverage of cytoplasmic area: untreated KO = 9.35% ± 0.56; for mitochondrial units per cell: untreated KO = 80 ± 12
Method in brief: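 Mice got test peptide (15 nmoles) or saline s.c. daily for 10 days, 15 min before dark onset. […] Perfusion: ice-cold saline, then 4% PFA/15% picric acid/0.1% glutaraldehyde in 0.1M PB. Sections were freeze-thawed and immunolabelled. Mitochondria required visible cristae and a double membrane. Coverage = summed mitochondrial area / (cell − nucleus area), %.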

[3] = Accelerating rotarod test, MPTP model; conditions: WT mice; MPTP after saline, ghrelin or Dln101 pre-treatment; vehicle = 88.9 ± 6.4; mean ± SEM, n = 5–11 per group
[4] = test system: microglia in SN; experiment: Microglia immunostaining with IBA-1 antibody in SN; conditions: after MPTP exposure, with or without Dln101 pre-treatment
Method in brief: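 Sections were blocked in 5% normal goat serum, 1% BSA, 0.1% glycine and 0.1% L-lysine. Rabbit polyclonal anti-IBA-1 (1:3000) was applied overnight at 4 °C, then a biotinylated secondary with ABC/DAB or avidin-Alexa 488. TH was co-stained.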

[5] = 1 day after MPTP (15 mg/kg), alone or after Dln101 pre-treatment

In the case of `CN1CC=C(c2ccccc2)CC1` [MPTP, 1-methyl-4-phenyl-1,2,5,6 tetrahydropyridine], the “increase in ROS production in SN DA neurons (DHE fluorescence)” value [1] is reported as 7.46 fold, the “Mitochondrial average area in SN DA cells” value ([2]; 4 h after MPTP (15 mg/kg)) is reported as 0.112 ± 0.006 μm^2 and the Mitochondrial cytoplasmic coverage ([2]; 4 h after MPTP (15 mg/kg)) is reported as 8.66% ± 0.68. The “Mitochondrial average area in SN DA cells” value [2, 5] was 0.176 ± 0.006 μm^2, the Mitochondrial cytoplasmic coverage [2, 5] was 6.144% ± 0.51 and the “average mitochondrial area in SN DA cells” value ([2]; 4h after MPTP, n = 421–1456) was 0.179 ± 0.004. For the same compound, the “mitochondrial coverage of cytoplasmic area” value ([2]; 4h after MPTP) was 10.22 ± 0.69%, the “mitochondrial units per cell” value ([2]; 4h after MPTP) was 52 ± 6 and the “average mitochondrial area in SN DA cells” value ([2]; 3days after MPTP) was 0.287 ± 0.006. For the same compound, the “mitochondrial coverage of cytoplasmic area” value ([2]; 3days after MPTP) was 23.32 ± 4.21%, the “mitochondrial units per cell” value ([2]; 3days after MPTP) was 29 ± 3 and the “Latency to fall from the rotarod” value [3] was 51.0 ± 5.0 s. For the same compound, the “microglial morphology / activation in SN (IBA1 immunostaining)” value [4] was “microglial activation”.
